Measurements: PubChem BioAssay AID504338 (NMMLSC, 2011)
“And” between values parts separate entries of the source, which are not always exact repeats. Equal values may be shown once. Unmarked numbers belong to inactive results. The source made the active and inactive calls.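 The calls were made as follows: active = GFP response vs DMSO above 150% with enough events counted; inconclusive = fewer than 70 events counted for a yeast strain; inactive = the rest.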

assay: yeast TOR reporter LAP4-GFP retest – cell-based, third cherry pick, flow cytometry, confirmation (AID 504338);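 also: ratio to plate DMSO wells so 100% equals DMSO level rather than 0%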; settings: S. cerevisiae LAP4-GFP strain, 3 h, at 10 µM, stronger effect = higher value
How it was run: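 Material: Saccharomyces cerevisiae strain expressing LAP4-GFP fusion protein / Compound: 10 µM, one concentration / Incubation: compound exposure for 3 h at 30 °C / Detection: high-throughput flow cytometry of GFP, single-cell scatter gate / Measure: median GFP fluorescence as percent of plate DMSO-well average / Benchmarks: rapamycin 400 ng/mL high, DMSO low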

Point of comparison: `CS(=O)(=O)Oc1ccc(Br)c2cccnc12`, GFP response vs DMSO 104%. Against it:
- O=C(O)c1ccc2cccc(O)c2n1 — lower, 100%
- COc1ccc(N/C(C)=C/C(=O)c2ccccc2)cc1 — the same, 104%
- CC(=O)NCCOc1cccc2cccnc12 — higher, 107%
- O=C(N/N=C/c1ccccc1)c1cccc2ccccc12 — lower, 103%
- O=C(Nc1ccccc1)O/N=C1/CCCc2occc21 — higher, 107%
- COCCCNc1nc(N)c([N+](=O)[O-])c(Nc2ccccc2OC)n1 — higher, 106%
- COc1ccc(Nc2nc(NN)nc(C)c2[N+](=O)[O-])cc1 — lower, 100%
- O=C(O)CCCCCNc1ncnc2ccc(Br)cc12 — the same, 104%
- O=C(O)CCS(=O)(=O)c1nc(-c2cccs2)cc(C(F)(F)F)n1 — higher, 115%
- O=C(Nc1nc(-c2ccccn2)cs1)c1ccccc1-n1cnnn1 — lower, 94.4%
- OCCN1CCN(c2ncnc3ccc(Br)cc23)CC1 — the same, 104%
- OCc1ccnc2c(O)cccc12 — lower, 101%
- Cc1cn2c(N)c(C=C3C=C(Cl)C(=O)C(Cl)=C3)c(=O)nc2s1 — higher, 108%
- COc1ccc(N/C=C/C(=O)c2ccc(Cl)cc2)cc1 — higher, 110%

In the case of `Cc1ccc2c(Cl)cc(Cl)c(O)c2n1`, the GFP response vs DMSO is reported as 193% (active).
With `COc1ccccc1-c1cc(C(F)(F)F)nc(S(=O)(=O)CCCC(=O)NC(C)C)n1` the GFP response vs DMSO was 101% and 104%.
In the case of `CCOC(=O)CS(=O)(=O)c1nc(-c2ccccc2)cc(C(F)(F)F)n1`, the GFP response vs DMSO is reported as 182% (active).
